The text below walks through data of ChEMBL document CHEMBL1156322, “Synthesis and biological evaluation of nitrogen-containing benzophenone analogues as TNF-alpha and IL-6 inhibitors with antioxidant activity” (Bioorg Med Chem Lett, 2010).

In data set [1] the test system is Radical scavenging activity. Description: Antioxidant activity assessed as DPPH free radical scavenging activity at 1 uM after 2 mins by spectrophotometry. Type of data set: functional.
For data set [2], the system named is Radical scavenging activity. Description: Antioxidant activity assessed as DPPH free radical scavenging activity at 1 uM after 4 mins by spectrophotometry. The data set is classed as functional.
Data set [3] deals with Radical scavenging activity. Description: Antioxidant activity assessed as DPPH free radical scavenging activity at 1 uM after 6 mins by spectrophotometry. The data set is classed as functional.
In data set [4] the test system is Radical scavenging activity. Description: Antioxidant activity assessed as DPPH free radical scavenging activity at 1 uM after 8 mins by spectrophotometry. Type of data set: functional. (In general: Loss of DPPH colour is used to gauge radical scavenging.)
In data set [5] the test system is Radical scavenging activity. Description: Antioxidant activity assessed as DPPH free radical scavenging activity at 1 uM after 10 mins by spectrophotometry. The data set is classed as functional.
For data set [6], the system named is THP-1. Description: Antiinflammatory activity in LPS-stimulated human THP1 cells assessed as inhibition of TNFalpha formation at 10 uM pretreated 30 mins before LPS challenge measured after 24 hrs by ELISA. The data set is classed as functional. Also on record: scale not given: the % may be the effect or the level left. Summed up:
(§1)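 PMA-differentiated human THP-1 cells in RPMI 1640 with 10% FBS, penicillin and streptomycin. Compound or vehicle (0.5% DMSO) was added for 30 min at 37 °C, then E. coli 0127:B8 LPS. Cells were incubated 24 h at 37 °C, 5% CO2. Supernatant TNF-α and IL-6 were measured by ELISA. Percent inhibition of release was calculated versus control.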
In general terms: In an ELISA, binding on a coated surface is turned into a signal by an enzyme label.

Data set [7] relates to THP-1. Description: Antiinflammatory activity in LPS-stimulated human THP1 cells assessed as inhibition of IL6 formation at 10 uM pretreated 30 mins before LPS challenge measured after 24 hrs by ELISA. The data set is classed as functional. On the set-up: scale not given: the % may be the effect or the level left. The method in brief: as §1
The test system of data set [8] is THP-1. Description: Antiinflammatory activity in LPS-stimulated human THP1 cells assessed as inhibition of IL6 formation at 1 uM pretreated 30 mins before LPS challenge measured after 24 hrs by ELISA. Type of data set: functional. Also on record: scale not given: the % may be the effect or the level left. Summed up:
as §1

Data set [9] is described as follows: Cytotoxicity against LPS-stimulated human THP-1 cells at 10 uM after 24 hrs by CCK-8 assay. The settings on record: THP-1, 24 h. A general note: Formazan colour is commonly taken as a measure of viable cells.
Data set [10] deals with Radical scavenging activity. Description: Antioxidant activity assessed as DPPH free radical scavenging activity at 1 mM after 20 mins by spectrophotometry.

Each structure is given as a SMILES string. Active and inactive are the calls of the source. The calls are words filed in the database; no cut-off is given here.

`COc1cc(OC)c(C(=O)c2cccc(F)c2)c(O)c1CN1CCCCC1`: the Activity in data set [1] was found to be 4.2%; in data set [2] it was 5.98%; in [3] it was 9.25%; in data set [4] it was 11.8%; in data set [5] it was 13.7%; with THP-1 [6] it was 0%. In addition, the Activity in the data set on THP-1 [7] amounted to 87%; in the data set with THP-1 [8] it was 30%; in data set [9] it was 27%; in [10], 24.7%.

As to `COc1cc(OC)c(C(=O)c2ccccc2F)c(O)c1CN1CCN(C)CC1`, the Activity in data set [1] amounted to 3.3%; in [2], 3.95%; in data set [3] it was 4%; in data set [4], 5.4%; in data set [5], 6.2%; in the data set on THP-1 [6], 19%. The Activity was 83% with THP-1 [7], 21% in the data set with THP-1 [8], 40% in data set [9] and 17.5% in data set [10].

Consider `COc1cc(OC)c(C(=O)c2cccc(F)c2)c(O)c1CN1CCOCC1`, for which the result in data set [1], in data set [2], in data set [3], in data set [4], in [5] and in [10] was inactive. In addition, the Activity came out at 21% in the data set on THP-1 [6], 86% in the data set on THP-1 [7], 35% with THP-1 [8] and 42% in data set [9].

For `COc1cc(OC)c(C(=O)c2ccccc2F)c(O)c1CN1CCOCC1`, the Activity in data set [1] came out at 3.5%; in data set [2], 4.2%; in data set [3] it was 4.74%; in data set [4] it was 6.8%; in [5], 8.21%; in the data set on THP-1 [6] it was 27%. In addition, the Activity was determined as 89% with THP-1 [7], 19% in the data set with THP-1 [8], 39% in data set [9] and 19.7% in [10].

As to `COc1cc(OC)c(C(=O)c2ccccc2Br)c(O)c1CN1CCCC1`, the outcome in data set [1], in data set [2], in [3], in [4], in [5] and in [10] was inactive. Also, the Activity in the data set with THP-1 [6] is listed as 99%; in the data set with THP-1 [7], 100%; with THP-1 [8] it was 19%; in data set [9] it was 84%.

For `COc1cc(OC)c(C(=O)c2ccccc2F)c(O)c1CN1CCCC1`, the Activity in [1] amounted to 3.6%; in [2], 4.24%; in data set [3] it was 6.45%; in [4], 9.5%; in data set [5], 11.9%; in the data set on THP-1 [6], 10%. The Activity with THP-1 [7] stood at 87%; in the data set on THP-1 [8] it was 15%; in data set [9], 27%; in data set [10] it was 24.8%.

For `COc1cc(OC)c(C(=O)c2ccccc2Br)c(O)c1CN1CCN(C)CC1`, the Activity in data set [1] stood at 3.2%; in data set [2], 3.95%; in [3] it was 4.5%; in data set [4], 6.8%; in data set [5], 7.59%; in the data set on THP-1 [6] it was 20%. In addition, the Activity with THP-1 [7] turned out to be 81%; with THP-1 [8] it was 9%; in data set [9] it was 23%; in [10] it was 13.5%.

In the case of `O=C(O)c1cc(O)c(O)c(O)c1`, the Activity worked out at 18.2% in data set [1]; 22.7% in data set [2]; 19.4% in data set [3]; 38.4% in data set [4]; 46.9% in [5].

With `COc1cc(O)c(C(=O)c2ccccc2F)c(OC)c1`, the Activity in data set [1] is 8.2%; in [2] it was 12.5%; in [3], 13.6%; in data set [4] it was 16.8%; in data set [5], 18.9%; in the data set with THP-1 [6], 47%. The Activity in the data set on THP-1 [7] worked out at 71%; in the data set with THP-1 [8], 11%; in data set [9] it was 53%; in data set [10], 32.4%.

Take `COc1cc(OC)c(C(=O)c2ccccc2Br)c(O)c1CN1CCOCC1`: the Activity in data set [1] stood at 0.8%; in data set [2], 1.2%; in [3], 1.9%; in data set [4] it was 2.11%; in data set [5], 2.95%; in the data set with THP-1 [6], 65%. Besides, the Activity with THP-1 [7] turned out to be 97%; in the data set with THP-1 [8], 19%; in data set [9], 66%; in data set [10] it was 6.23%.

On to `COc1cc(OC)c(C(=O)c2ccccc2Br)c(O)c1CN1CCCCC1`, for which the Activity in data set [1] worked out at 10.8%; in data set [2], 14.2%; in data set [3], 17.7%; in [4], 25.4%; in [5] it was 32.5%; in the data set with THP-1 [6], 78%. For the same molecule, the Activity in the data set with THP-1 [7] came out at 98%; with THP-1 [8], 22%; in data set [9] it was 61%; in [10], 64.4%.

Take `COc1cc(OC)c(C(=O)c2ccccc2F)c(O)c1CN1CCCCC1`: the Activity in data set [1] worked out at 13.7%; in data set [2], 16.9%; in data set [3] it was 23%; in data set [4] it was 28.9%; in [5] it was 34.6%; in the data set with THP-1 [6], 0%. The Activity was determined as 84% with THP-1 [7], 18% in the data set with THP-1 [8], 31% in [9] and 73.3% in data set [10].

As to `COc1cc(OC)c(C(=O)c2cccc(Cl)c2)c(O)c1CN1CCN(C)CC1`, the outcome in data set [1], in data set [2], in data set [3], in data set [4], in data set [5] and in data set [10] was inactive. Also, the Activity in the data set on THP-1 [6] turned out to be 100%; in the data set with THP-1 [7], 100%; in the data set with THP-1 [8], 54%; in data set [9], 77%.

On to `COc1cc(OC)c(C(=O)c2cccc(F)c2)c(O)c1CN1CCCC1`, for which the Activity worked out at 0.92% in data set [1]; 4.51% in data set [2]; 2.11% in data set [3]; 3.78% in data set [4]; 4.78% in data set [5]; 1% with THP-1 [6]. For the same molecule, the Activity with THP-1 [7] amounted to 93%; with THP-1 [8], 34%; in data set [9], 34%; in data set [10] it was 7.29%.

As for `COc1cc(O)c(C(=O)c2cccc(F)c2)c(OC)c1`, the result in [1], in [2], in data set [3], in [4], in [5] and in [10] was inactive. For the same molecule, the Activity was determined as 0% in the data set with THP-1 [6], 81% with THP-1 [7], 38% in the data set on THP-1 [8] and 24% in data set [9].

Consider `COc1cc(OC)c(C(=O)c2cccc(Cl)c2)c(O)c1CN1CCCCC1`, for which the Activity in [1] came out at 9.2%; in [2], 11.4%; in [3] it was 14.8%; in data set [4], 20.9%; in [5], 22.8%; with THP-1 [6] it was 11%. The Activity amounted to 83% with THP-1 [7], 33% with THP-1 [8], 31% in data set [9] and 45.3% in [10].

For `COc1cc(OC)c(C(=O)c2cccc(Cl)c2)c(O)c1CN1CCCC1`, the Activity in data set [1] was determined as 0.5%; in [2], 1.6%; in [3], 1.82%; in data set [4] it was 2.1%; in [5], 2.11%; in the data set with THP-1 [6] it was 37%. Besides, the Activity in the data set on THP-1 [7] came to 81%; in the data set with THP-1 [8], 41%; in data set [9] it was 53%; in data set [10] it was 5.13%.

Turning to `COc1cc(O)c(C(=O)c2ccccc2Br)c(OC)c1`, the result in data set [1], in [2], in data set [3], in data set [4], in [5] and in data set [10] was inactive. Besides, the Activity in the data set with THP-1 [6] is listed as 11%; with THP-1 [7], 72%; in the data set on THP-1 [8], 7%; in data set [9], 43%.

As for `COc1cc(OC)c(C(=O)c2cccc(F)c2)c(O)c1CN1CCN(C)CC1`, the Activity in data set [1] stood at 9.5%; in [2] it was 15.8%; in data set [3], 18.5%; in data set [4] it was 19.4%; in data set [5], 22.6%; in the data set with THP-1 [6] it was 54%. The Activity with THP-1 [7] worked out at 97%; in the data set with THP-1 [8], 47%; in data set [9], 22%; in data set [10], 40.4%.
